Measured values published in ChEMBL document CHEMBL4811272, “A new sulfated triterpene glycoside from the sea cucumber Colochirus quadrangularis, and evaluation of its antifungal, antitumor and immunomodulatory activities” (Bioorg Med Chem, 2021).
Activity calls are given as the source filed them. The calls are words filed in the database; no cut-off is given here.

Tests used:
[1] = test system: Candida tropicalis; experiment: Antifungal activity against clinical strain Candida tropicalis by microplate reader assay; assay type: functional
Summary of the method: (§1)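 Broth microdilution read by optical density at 630 nm. MIC80 is the first well with about 80% less growth than the drug-free well. Each concentration was run in three replicate wells, and values are means of three independent experiments.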

[2] = test system: Candida parapsilosis; experiment: Antifungal activity against clinical strain Candida parapsilosis by microplate reader assay; assay type: functional; conditions: Lodderomyces parapsilosis; summary of the method: as §1
[3] = test system: MKN-28; experiment: Cytotoxicity against human MKN-28 cells assessed as reduction in cell viability by sulforhodamine B assay; assay type: functional, cell-based
Summary of the method: (§2)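 Cells were kept in RPMI-1640 with 10% FBS, 2 mM L-glutamine, 50 μM β-mercaptoethanol and penicillin/streptomycin, at 37 °C in 5% CO2. SRB assay used 100, 10, 1, 0.1 and 0.01 μM, each in triplicate. Percent inhibition was calculated against solvent control OD. IC50 came from Logit curve fitting and is the mean of three independent experiments.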

[4] = test system: MCF7; experiment: Cytotoxicity against human MCF7 cells assessed as reduction in cell viability by sulforhodamine B assay; assay type: functional, cell-based; summary of the method: as §2
[5] = test system: Bel-7402; experiment: Cytotoxicity against human Bel-7402 cells assessed as reduction in cell viability by sulforhodamine B assay; assay type: functional, cell-based; summary of the method: as §2
[6] = Cytotoxicity against human HO-8910 cells assessed as reduction in cell viability by sulforhodamine B assay; assay type: functional, cell-based; summary of the method: as §2
[7] = test system: HL-60; experiment: Cytotoxicity against human HL-60 cells assessed as reduction in cell viability by sulforhodamine B assay; assay type: functional, cell-based; summary of the method: as §2
[8] = test system: SPC-A4; experiment: Cytotoxicity against human SPC-A4 cells assessed as reduction in cell viability by sulforhodamine B assay; assay type: functional, cell-based; summary of the method: as §2
[9] = test system: Pyricularia oryzae; experiment: Antifungal activity against Pyricularia oryzae P-2B by measuring minimum morphological deformation concentration; assay type: functional; conditions: read-out: MEC
[10] = test system: HCT-116; experiment: Induction of apoptosis in human HCT-116 cells assessed as decrease in viable cells measured upto 2 times of IC50 concentration by annexin V staining based flow cytometry analysis; assay type: functional, cell-based
Summary of the method: (§3)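 HCT-116 cells treated with vehicle or three compound concentrations, collected, and stained with Annexin V-FITC and propidium iodide in the dark at 4 °C. Flow cytometry quadrants: Q4 live, Q3 early apoptotic, Q2 late apoptotic, Q1 necrotic. n = 3; ANOVA vs vehicle.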

[11] = test system: HCT-116; experiment: Induction of apoptosis in human HCT-116 cells assessed as increase in early apoptotic cells measured upto 2 times of IC50 concentration by annexin V staining based flow cytometry analysis; assay type: functional, cell-based; summary of the method: as §3
[12] = test system: HCT-116; experiment: Induction of apoptosis in human HCT-116 cells assessed as increase in late apoptotic cells measured upto 2 times of IC50 concentration by annexin V staining based flow cytometry analysis; assay type: functional, cell-based; summary of the method: as §3
[13] = test system: HMEC-1; experiment: Antiproliferative activity against human HMEC-1 cells assessed as inhibition of proliferation by SRB method; assay type: functional, cell-based
Summary of the method: (§4)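 HMEC-1 endothelial cells seeded and exposed to compound. Proliferation read by SRB and migration by Transwell. IC50 calculated from three independent experiments.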

[14] = test system: HMEC-1; experiment: Antimigratory activity against human HMEC-1 cells assessed as inhibition of cell migration by transwell assay; assay type: functional, cell-based; summary of the method: as §4
[15] = target: Vascular endothelial growth factor receptor 2 (Mus musculus, UniProt P35918); experiment: Inhibition of VEGFR2 in mouse NIH/3T3 cells assessed as reduction of VEGF-stimulated phosphorylation; assay type: cell-based
Summary of the method: (§5)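 NIH/3T3 fibroblasts transfected to overexpress VEGFR-2 or PDGFR-β, starved 24 h, then given compound. Stimulation: VEGF 500 ng/mL for VEGFR-2 cells, PDGF-BB 150 ng/mL for PDGFR-β cells. Cells fixed in 4% paraformaldehyde and probed with PY-99 anti-phosphotyrosine, secondary IgG and HRP-avidin. OD 405 nm read after ABTS; IC50 from three independent experiments.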

[16] = target: Platelet-derived growth factor receptor beta (Mus musculus, UniProt P05622); experiment: Inhibition of PDGFRbeta in mouse NIH/3T3 cells assessed as reduction of PDGF-BB-stimulated phosphorylation; assay type: cell-based; summary of the method: as §5
[17] = test system: CCRF S-180; experiment: Antitumor activity against mouse S-180 cells implanted in KM mouse assessed as tumor growth inhibition at 0.5 mg/kg, IG administered everyday for 7 days relative to control; assay type: functional; conditions: CCRF S-180, po, 168 h, time 7 day, read-out: TGI
Summary of the method: (§6)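 S-180 or H22 cells, about 2.5 × 10⁶ per mouse, injected s.c. in the right axilla of wild-type KM mice. Randomized after 24 h and dosed intragastrically for 7 days; sacrificed 24 h after the last dose. TGI = (W_C − W_T)/W_C × 100% from average tumor weight. n = 8; one-way ANOVA vs vehicle.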

[18] = test system: CCRF S-180; experiment: Antitumor activity against mouse S-180 cells implanted in KM mouse assessed as tumor growth inhibition at 5 mg/kg, IG administered everyday for 7 days relative to control; assay type: functional; conditions: CCRF S-180, po, 168 h, time 7 day, read-out: TGI; summary of the method: as §6
[19] = test system: H22; experiment: Antitumor activity against mouse H22 cells implanted in KM mouse assessed as tumor growth inhibition at 0.5 mg/kg, IG administered everyday for 7 days relative to control; assay type: functional; conditions: H22, po, 168 h, time 7 day, read-out: TGI; summary of the method: as §6
[20] = test system: Bel-7402; experiment: Antitumor activity against human Bel-7402 cells implanted in BALB/c-nu mouse assessed as tumor growth inhibition at 500 mg/kg, IG administered everyday for 7 days relative to control; assay type: functional; conditions: Bel-7402, po, 168 h, time 7 day, read-out: TGI
[21] = test system: Mus musculus; experiment: Immunomodulatory activity in cyclophosphamide-immunosuppressed KM mouse assessed as improved in phagocytosis function in at 50 to 500 mg/kg, IG once daily measured after 14 days; assay type: functional, organism-based; conditions: dose 50-500 mg/kg, time 14.0 day
Summary of the method: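 KM mice dosed intragastrically once daily for 14 days at 5, 50 or 500 mg/kg; vehicle 0.5% CMC-Na. CTX 50 mg/kg i.p. on days 7, 9 and 11. 1 h after the last dose, 25% Indian ink given i.v. at 0.1 mL/10 g. Blood (20 µL) taken at 2 and 10 min, lysed in 2 mL water, OD 680 nm read. K and α calculated with body, liver and spleen weights. n = 8.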

[22] = test system: HCT-116; experiment: Induction of apoptosis in human HCT-116 cells assessed as apoptosis associated morphological changes measured upto 2 times of IC50 concentration for 24 hrs by Hoechst staining method; assay type: functional, cell-based
Summary of the method: (§7)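 HCT-116 cells treated with vehicle or three compound concentrations, then stained with Hoechst 33258. Nuclei examined by inverted fluorescence microscopy at ×400 in five random fields. Apoptotic cells expressed as % of cells counted. n = 3; ANOVA vs vehicle.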

[23] = test system: HCT-116; experiment: Induction of apoptosis in human HCT-116 cells assessed as apoptotic nuclei cells measured upto 2 times of IC50 concentration for 24 hrs by Hoechst staining method; assay type: functional, cell-based; summary of the method: as §7
[24] = test system: Bel-7402; experiment: Antitumor activity against human Bel-7402 cells implanted in BALB/c-nu mouse assessed as T/C ratio at 50 mg/kg, IG administered everyday for 7 days relative to control; assay type: functional; conditions: time 7 day
[25] = test system: Mus musculus; experiment: Immunomodulatory activity in cyclophosphamide-immunosuppressed KM mouse assessed as improved spleen index in at 50 to 500 mg/kg, IG once daily measured after 14 days; assay type: functional, organism-based; conditions: dose 50-500 mg/kg, time 14.0 day
Summary of the method: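 KM mice dosed intragastrically at 5, 50 or 500 mg/kg; vehicle 0.5% CMC-Na. After five doses, immunized i.p. with 0.2 mL 20% rabbit erythrocytes, and dosing continued for 8 days. CTX 30 mg/kg i.p. on days 2, 4 and 6 after immunization. 1 h after the last dose, spleen and thymus weighed; index in g/kg. n = 8.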

Sequence of Vascular endothelial growth factor receptor 2 (P35918 whole entry): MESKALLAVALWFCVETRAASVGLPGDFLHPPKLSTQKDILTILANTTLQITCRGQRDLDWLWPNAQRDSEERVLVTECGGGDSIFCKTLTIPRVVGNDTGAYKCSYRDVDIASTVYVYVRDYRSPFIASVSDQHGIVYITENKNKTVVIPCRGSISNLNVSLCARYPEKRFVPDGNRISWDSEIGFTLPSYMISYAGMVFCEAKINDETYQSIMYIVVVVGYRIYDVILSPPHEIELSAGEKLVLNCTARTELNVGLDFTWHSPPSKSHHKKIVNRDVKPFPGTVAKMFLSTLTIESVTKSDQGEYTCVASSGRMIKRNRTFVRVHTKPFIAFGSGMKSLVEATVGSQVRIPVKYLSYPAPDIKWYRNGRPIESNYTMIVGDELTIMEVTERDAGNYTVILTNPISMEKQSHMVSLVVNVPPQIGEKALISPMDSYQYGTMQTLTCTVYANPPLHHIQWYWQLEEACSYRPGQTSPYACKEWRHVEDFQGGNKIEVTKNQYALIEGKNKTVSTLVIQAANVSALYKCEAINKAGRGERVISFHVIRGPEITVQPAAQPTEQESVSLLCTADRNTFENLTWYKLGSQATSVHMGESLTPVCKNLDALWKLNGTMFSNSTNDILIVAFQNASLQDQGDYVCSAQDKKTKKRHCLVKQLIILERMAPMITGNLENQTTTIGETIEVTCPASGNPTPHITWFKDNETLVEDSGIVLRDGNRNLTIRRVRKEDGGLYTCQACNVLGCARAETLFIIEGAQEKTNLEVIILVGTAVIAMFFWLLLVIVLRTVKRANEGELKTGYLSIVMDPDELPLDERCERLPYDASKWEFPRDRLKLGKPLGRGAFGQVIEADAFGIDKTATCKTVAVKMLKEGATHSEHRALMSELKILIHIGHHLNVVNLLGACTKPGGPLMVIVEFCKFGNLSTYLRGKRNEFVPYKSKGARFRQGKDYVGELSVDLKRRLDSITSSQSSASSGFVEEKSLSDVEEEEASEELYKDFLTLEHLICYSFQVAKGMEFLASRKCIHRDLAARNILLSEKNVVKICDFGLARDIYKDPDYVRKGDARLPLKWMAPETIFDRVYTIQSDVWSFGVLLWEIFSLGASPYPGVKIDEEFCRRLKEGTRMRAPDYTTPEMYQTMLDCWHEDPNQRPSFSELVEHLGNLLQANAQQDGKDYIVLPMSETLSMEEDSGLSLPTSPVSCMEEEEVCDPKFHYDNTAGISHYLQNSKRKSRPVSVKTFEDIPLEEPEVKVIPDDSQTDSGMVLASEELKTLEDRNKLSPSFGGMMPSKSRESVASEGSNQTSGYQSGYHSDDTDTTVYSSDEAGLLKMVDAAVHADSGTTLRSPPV
Sequence of Platelet-derived growth factor receptor beta (P05622 whole entry): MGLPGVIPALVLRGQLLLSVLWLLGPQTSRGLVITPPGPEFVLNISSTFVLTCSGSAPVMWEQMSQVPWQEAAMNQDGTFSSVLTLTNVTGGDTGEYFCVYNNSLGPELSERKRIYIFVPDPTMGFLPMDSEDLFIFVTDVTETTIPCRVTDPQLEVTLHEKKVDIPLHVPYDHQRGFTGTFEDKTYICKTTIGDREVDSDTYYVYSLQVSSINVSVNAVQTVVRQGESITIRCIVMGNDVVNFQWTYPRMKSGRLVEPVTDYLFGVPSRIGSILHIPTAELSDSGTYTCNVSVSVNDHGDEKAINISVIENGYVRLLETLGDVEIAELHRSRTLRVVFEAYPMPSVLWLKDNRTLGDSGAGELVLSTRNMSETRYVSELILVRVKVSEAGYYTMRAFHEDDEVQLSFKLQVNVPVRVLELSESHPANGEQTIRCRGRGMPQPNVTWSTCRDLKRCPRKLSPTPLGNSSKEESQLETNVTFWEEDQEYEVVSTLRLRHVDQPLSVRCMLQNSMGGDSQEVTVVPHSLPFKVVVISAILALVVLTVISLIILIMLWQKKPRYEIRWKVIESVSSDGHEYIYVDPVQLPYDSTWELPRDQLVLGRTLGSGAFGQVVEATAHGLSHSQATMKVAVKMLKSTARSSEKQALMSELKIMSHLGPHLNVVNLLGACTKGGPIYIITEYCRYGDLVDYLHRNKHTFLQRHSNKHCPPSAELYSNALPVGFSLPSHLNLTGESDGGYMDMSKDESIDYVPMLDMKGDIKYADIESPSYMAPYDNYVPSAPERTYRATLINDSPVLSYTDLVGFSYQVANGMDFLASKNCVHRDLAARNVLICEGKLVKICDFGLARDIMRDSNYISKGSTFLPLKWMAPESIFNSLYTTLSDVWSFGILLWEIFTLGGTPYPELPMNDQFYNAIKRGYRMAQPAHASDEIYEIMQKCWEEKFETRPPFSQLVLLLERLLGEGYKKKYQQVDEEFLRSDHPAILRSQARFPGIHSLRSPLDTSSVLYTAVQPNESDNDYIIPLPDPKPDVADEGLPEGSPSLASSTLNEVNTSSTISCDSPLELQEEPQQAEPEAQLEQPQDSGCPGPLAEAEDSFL

C=C(C)CCC[C@]1(C)OC(=O)[C@]23CC[C@@H]4C(=CCC5C(C)(C)[C@@H](O[C@@H]6OC[C@@H](OS(=O)(=O)[O-])[C@H](O)[C@H]6O[C@@H]6O[C@H](C)[C@@H](O[C@@H]7OC[C@@H](O)[C@H](O[C@@H]8O[C@H](CO)[C@@H](O)[C@H](OC)[C@H]8O)[C@H]7O)[C@H](O)[C@H]6O)CC[C@@]54C)[C@]2(C)C[C@H](OC(C)=O)[C@@H]31.[Na+] (stereo not given in full)
MIC80 [1]: 8 µg/mL | MIC80 [2]: 4 µg/mL | IC50 [3]: 1830 nM | IC50 [4]: 2030 nM | IC50 [5]: 1450 nM | IC50 [6]: 1940 nM | IC50 [7]: 600 nM | IC50 [8]: 1500 nM | minimal effective concentration [9]: ≤ 16 µg/mL | Activity [10]: inactive | Activity [11]: Active | Activity [12]: Active | IC50 [13]: 1600 nM | IC50 [14]: 50 nM | IC50 [15]: 2200 nM | IC50 [16]: 4800 nM | inhibition in vivo at 0.5 mg/kg [17]: 21.6% | inhibition in vivo at 5 mg/kg [18]: 44.2% | inhibition in vivo at 0.5 mg/kg [19]: 22.1% | inhibition in vivo at 500 mg/kg [20]: 58.6% | Activity [21]: Active | Activity [22]: Active | Activity [23]: Active | T/C [24]: 42.2% | Activity [25]: Active
